How the values were obtained:
CYP1A1 [1] = target: T1, CYP1A1 (Mus musculus, UniProt P00184); assay: Induction of CYP1A1 activity in mouse Hepa-1c1c7 cells assessed as induction ratio at 7.5 uM after 48 hrs by EROD assay relative to control; assay type: ADME, cell-based
T1 sequence (P00184 whole entry): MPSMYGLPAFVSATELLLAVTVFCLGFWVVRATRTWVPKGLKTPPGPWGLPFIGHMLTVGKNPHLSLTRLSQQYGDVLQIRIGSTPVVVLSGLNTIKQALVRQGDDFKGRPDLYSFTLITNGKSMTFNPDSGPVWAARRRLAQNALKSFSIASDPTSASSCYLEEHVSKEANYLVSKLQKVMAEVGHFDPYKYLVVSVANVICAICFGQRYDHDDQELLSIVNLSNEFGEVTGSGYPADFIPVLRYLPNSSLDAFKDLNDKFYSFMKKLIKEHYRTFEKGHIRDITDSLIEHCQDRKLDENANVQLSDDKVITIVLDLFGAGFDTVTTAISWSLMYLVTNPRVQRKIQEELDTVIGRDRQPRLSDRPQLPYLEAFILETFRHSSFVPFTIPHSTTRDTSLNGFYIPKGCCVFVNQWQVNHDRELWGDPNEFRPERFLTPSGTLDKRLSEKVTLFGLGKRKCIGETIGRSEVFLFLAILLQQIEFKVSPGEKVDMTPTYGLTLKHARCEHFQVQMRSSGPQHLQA
Procedure, shortened: (§1)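 Hepa1c1c7 cells were seeded at 10,000 per well and grown 24 h. They were then exposed 48 h to compound (final DMSO 0.5% v/v) at about 4 × the NQO1 CD. After a PBS wash, cells got 5 µM 7-ethoxyresorufin plus 2 mM salicylamide in medium, 37 °C, 40 min. Resorufin was read at ex 530/em 590 nm, corrected for compound fluorescence. Ratio = (F treated − blank)/(F DMSO control − blank); mean ± SD, n = 3.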

HCT-116 [2] = assay: Antiproliferative activity against human HCT116 cells after 72 hrs by MTT assay; assay type: functional, cell-based; details: HCT-116, 72 h
Procedure, shortened: (§2)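 Cells seeded at 10,000 (MCF7), 4000 (HCT116) or 5000 (CCL186) per well and grown 24 h; MCF7 and CCL186 in EMEM with pyruvate, glutamine, 10% FBS; HCT116 in McCoy's 5A with 10% FBS. Compounds from DMSO stocks (≤1% DMSO final), 72 h exposure; MTT 0.5 mg/ml for 3 h, formazan in DMSO read at 590 nm. IC50 from sigmoidal survival curve, three separate occasions.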

MCF7 [3] = assay: Antiproliferative activity against human MCF7 cells after 72 hrs by MTT assay; assay type: functional, cell-based; details: MCF7, 72 h; procedure, shortened: as §2
[4] = Antiproliferative activity against human CCL186 cells after 72 hrs by MTT assay; assay type: cell-based; details: CCL186, 72 h; procedure, shortened: as §2
MCF7 [5] = assay: Selectivity ratio of IC50 for human CCL186 cells to IC50 for human MCF7 cells
Procedure, shortened: (§3)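 MTT assay. MCF7 and CCL186 cells were grown in EMEM/10% FBS, HCT116 in McCoy's 5A/10% FBS. Seeding was 10,000 (MCF7), 4000 (HCT116) and 5000 (CCL186) cells per well, 24 h. Compound exposure was 72 h, DMSO ≤1% final. MTT 0.5 mg/ml for 3 h, formazan dissolved in DMSO, A590. IC50 came from sigmoidal survival curves, with 3 separate occasions per concentration. Ratio = IC50 CCL186 / IC50 of the cancer line.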

[6] = Selectivity ratio of IC50 for human CCL186 cells to IC50 for human HCT116 cells; assay type: ADME, cell-based, HCT-116; details: CCL186 cells and HCT116 cells, read-out: Ratio IC50; procedure, shortened: as §3
HCT-116 [7] = assay: Cell cycle arrest in human HCT116 cells released from G1 block assessed as accumulation at sub G1 phase at 15 uM after 24 hrs by flow cytometry; assay type: functional
HCT-116 [8] = assay: Cell cycle arrest in human HCT116 cells released from G2 block assessed as accumulation at sub G1 phase at 15 uM after 24 hrs by flow cytometry; assay type: functional
HCT-116 [9] = assay: Cell cycle arrest in human HCT116 cells released from G1 block assessed as accumulation at G1 phase at 15 uM after 24 hrs by flow cytometry; assay type: functional
HCT-116 [10] = assay: Cell cycle arrest in human HCT116 cells released from G2 block assessed as accumulation at G1 phase at 15 uM after 24 hrs by flow cytometry; assay type: functional
HCT-116 [11] = assay: Cell cycle arrest in human HCT116 cells released from G1 block assessed as accumulation at S phase at 15 uM after 24 hrs by flow cytometry; assay type: functional
HCT-116 [12] = assay: Cell cycle arrest in human HCT116 cells released from G2 block assessed as accumulation at S phase at 15 uM after 24 hrs by flow cytometry; assay type: functional
HCT-116 [13] = assay: Cell cycle arrest in human HCT116 cells released from G1 block assessed as accumulation at G2/M phase at 15 uM after 24 hrs by flow cytometry; assay type: functional
HCT-116 [14] = assay: Cell cycle arrest in human HCT116 cells released from G2 block assessed as accumulation at G2/M phase at 15 uM after 24 hrs by flow cytometry; assay type: functional
[15] = Cytotoxicity against mouse Hepa-1c1c7 cells after 48 hrs by MTT assay; assay type: cell-based; details: hepa-1c1c7, 48 h
Procedure, shortened: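 Murine hepatoma cells in α-MEM with 10% heat- and charcoal-treated fetal calf serum, passages 6–17; MTT read-out as for the cancer lines but with 48 h compound exposure. Highest concentration tested 25 µM. IC50 from survival-versus-concentration curve; mean and SD, n = 3.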

[16] = target: NAD(P)H dehydrogenase [quinone] 1 (Mus musculus) (UniProt Q64669); assay: Induction of NQO1 activity in mouse Hepa-1c1c7 cells assessed as induction ratio at 7.5 uM after 48 hrs by MTT assay relative to control; assay type: cell-based
Procedure, shortened: (§4)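 Hepa1c1c7 cells, 10,000 per well, 24 h, were then treated 48 h (DMSO ≤0.5%). Digitonin/EDTA lysates were assayed for menadione-dependent MTT-formazan formation using a G6P/G6PDH NADPH-generating mix with FAD at pH 7.4. The reaction ran 5 min, was stopped with dicoumarol, and read at A590. Degree of induction = (A test − blank)/(A control − blank). Ratios were read off the induction–concentration plot at the EROD test concentration.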

CYP1A1 [17] = target: T1, CYP1A1; assay: Induction of CYP1A1 activity in mouse Hepa-1c1c7 cells assessed as induction ratio at 5 nM after 48 hrs by EROD assay relative to control; assay type: ADME, cell-based; procedure, shortened: as §1
[18] = target: NAD(P)H dehydrogenase [quinone] 1 (Mus musculus) (UniProt Q64669); assay: Induction of NQO1 activity in mouse Hepa-1c1c7 cells assessed as induction ratio at 5 nM after 48 hrs by MTT assay relative to control; assay type: cell-based; procedure, shortened: as §4
[19] = Ratio of induction of NQO1 activity to induction of CYP1 activity in mouse Hepa-1c1c7 cells at 5 nM after 48 hrs
CYP1A1 [20] = target: T1, CYP1A1; assay: Induction of CYP1A1 activity in mouse Hepa-1c1c7 cells assessed as induction ratio at 0.5 uM after 48 hrs by EROD assay relative to control; assay type: ADME, cell-based
Procedure, shortened: (§5)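 About 10,000 Hepa1c1c7 cells/well cultured 24 h, then compound (0.5% DMSO final) for 48 h, at roughly 4 × the concentration doubling NQO1 activity. After PBS wash, cells given 5 µM 7-ethoxyresorufin plus 2 mM salicylamide, 37 °C, 40 min; resorufin fluorescence ex 530/em 590 nm, corrected for compound fluorescence. Ratio = (treated − blank)/(DMSO control − blank); mean ± SD, n = 3.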

[21] = target: NAD(P)H dehydrogenase [quinone] 1 (Mus musculus) (UniProt Q64669); assay: Induction of NQO1 activity in mouse Hepa-1c1c7 cells assessed as induction ratio at 0.5 uM after 48 hrs by MTT assay relative to control; assay type: cell-based; procedure, shortened: as §4
CYP1A1 [22] = target: T1, CYP1A1; assay: Induction of CYP1A1 activity in mouse Hepa-1c1c7 cells assessed as induction ratio at 0.1 uM after 48 hrs by EROD assay relative to control; assay type: ADME, cell-based; procedure, shortened: as §5
[23] = target: NAD(P)H dehydrogenase [quinone] 1 (Mus musculus) (UniProt Q64669); assay: Induction of NQO1 activity in mouse Hepa-1c1c7 cells assessed as induction ratio at 0.1 uM after 48 hrs by MTT assay relative to control; assay type: cell-based; procedure, shortened: as §4
CYP1A1 [24] = target: T1, CYP1A1; assay: Induction of CYP1A1 activity in mouse Hepa-1c1c7 cells assessed as induction ratio at 2.5 uM after 48 hrs by EROD assay relative to control; assay type: ADME, cell-based; procedure, shortened: as §1
[25] = target: NAD(P)H dehydrogenase [quinone] 1 (Mus musculus) (UniProt Q64669); assay: Induction of NQO1 activity in mouse Hepa-1c1c7 cells assessed as induction ratio at 2.5 uM after 48 hrs by MTT assay relative to control; assay type: cell-based; procedure, shortened: as §4
[26] = target: NAD(P)H dehydrogenase [quinone] 1 (Mus musculus) (UniProt Q64669); assay: Induction of NQO1 activity in mouse Hepa-1c1c7 cells assessed as induction ratio at 0.05 uM after 48 hrs by MTT assay relative to control; assay type: cell-based; procedure, shortened: as §4
CYP1A1 [27] = target: T1, CYP1A1; assay: Induction of CYP1A1 activity in mouse Hepa-1c1c7 cells assessed as induction ratio at 0.05 uM after 48 hrs by EROD assay relative to control; assay type: ADME, cell-based; procedure, shortened: as §5
[28] = target: NAD(P)H dehydrogenase [quinone] 1 (Mus musculus) (UniProt Q64669); assay: Induction of NQO1 activity in mouse Hepa-1c1c7 cells assessed as induction ratio at 1 uM after 48 hrs by MTT assay relative to control; assay type: cell-based; procedure, shortened: as §4
CYP1A1 [29] = target: T1, CYP1A1; assay: Induction of CYP1A1 activity in mouse Hepa-1c1c7 cells assessed as induction ratio at 1 uM after 48 hrs by EROD assay relative to control; assay type: ADME, cell-based; procedure, shortened: as §5

Chain of NAD(P)H dehydrogenase [quinone] 1 (Mus musculus) (Q64669 whole entry): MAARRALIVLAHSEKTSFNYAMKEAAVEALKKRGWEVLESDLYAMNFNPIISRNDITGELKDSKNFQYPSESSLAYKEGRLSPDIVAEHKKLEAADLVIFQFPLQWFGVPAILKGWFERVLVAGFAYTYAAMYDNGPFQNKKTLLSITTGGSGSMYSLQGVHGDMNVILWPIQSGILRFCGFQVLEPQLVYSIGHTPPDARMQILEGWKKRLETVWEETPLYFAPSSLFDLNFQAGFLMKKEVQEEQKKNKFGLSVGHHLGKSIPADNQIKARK

| IC50 (HCT-116 [2]) [µM] | IC50 (MCF7 [3]) [µM] | Compound | IC50 [4] [µM] | Ratio IC50 (MCF7 [5]) | selectivity ratio [6] | Activity (HCT-116 [7]) [%] | Activity (HCT-116 [8]) [%] | Activity (HCT-116 [9]) [%] | Activity (HCT-116 [10]) [%] | Activity (HCT-116 [11]) [%] | Activity (HCT-116 [12]) [%] | Activity (HCT-116 [13]) [%] | Activity (HCT-116 [14]) [%] | IC50 [15] [µM] | further results |
| --- | --- | --- | --- | --- | --- | --- | --- | --- | --- | --- | --- | --- | --- | --- | --- |
| 3.7 | 8.2 | O=C1Nc2ccccc2/C1=C\c1cccc(Oc2ccccc2)c1 | 12.7 | 3.4 | 1.5 | 3.62 | 2.16 | 55.93 | 63.51 | 21.83 | 13.1 | 18.98 | 21.09 | 10.8 | fold induction at 48 h, 7.5 µM (CYP1A1 [1]): 1.08; Ratio [16]: 3.34 |
| – | – | O=C1Nc2ccccc2/C1=C1\C(=O)Nc2ccc(Cl)cc21 | – | – | – | – | – | – | – | – | – | – | – | 20.5 | fold induction at 48 h, 0.005 µM (CYP1A1 [17]): 2.31; Ratio [18]: 2.42; Ratio [19]: 1.05 |
| – | – | COc1cc(/C=C2/C(=O)Nc3ccccc32)cc(OC)c1OC | – | – | – | 3.78 | 4.13 | 56.85 | 42.06 | 21.42 | 16.84 | 18.54 | 36.45 | > 25 | – |
| – | – | O=C1Nc2ccccc2/C1=C\c1cccc(Cl)c1 | – | – | – | – | – | – | – | – | – | – | – | 5.9 | fold induction at 48 h, 0.5 µM (CYP1A1 [20]): 1.21; Ratio [21]: 4.47 |
| – | – | O=C1Nc2ccccc2/C1=C\c1ccc(C(F)(F)F)cc1 | – | – | – | – | – | – | – | – | – | – | – | 12 | fold induction at 48 h, 0.1 µM (CYP1A1 [22]): 1.22; Ratio [23]: 2.74 |
| – | – | COc1ccc(/C=C2/C(=O)Nc3ccccc32)c(O)c1 | – | – | – | – | – | – | – | – | – | – | – | > 25 | fold induction at 48 h, 2.5 µM (CYP1A1 [24]): 2.35; Ratio [25]: 3.59 |
| – | – | O=C1Nc2ccccc2/C1=C\c1cccc(C(F)(F)F)c1 | – | – | – | – | – | – | – | – | – | – | – | 3.9 | fold induction at 48 h, 0.1 µM (CYP1A1 [22]): 1.4; Ratio [23]: 3.85 |
| 3.8 | 7.5 | O=C1Nc2cc(Cl)ccc2/C1=C\c1cccc(C(F)(F)F)c1 | 6.6 | 1.7 | 0.9 | 12.39 | 10.62 | 65.55 | 53.47 | 7.1 | 8.05 | 15.13 | 28.39 | 1.1 | Ratio [26]: 5.2; fold induction at 48 h, 0.05 µM (CYP1A1 [27]): 2.4 |
| – | – | COc1cccc(/C=C2/C(=O)Nc3ccc(Cl)cc32)c1 | – | – | – | – | – | – | – | – | – | – | – | 17.5 | fold induction at 48 h, 2.5 µM (CYP1A1 [24]): 1.32; Ratio [25]: 4.34 |
| 3.7 | 7.8 | COc1ccc2c(c1)NC(=O)/C2=C/c1ccc(OC)c(O)c1 | 11.3 | 3.1 | 1.4 | 5.26 | 15.54 | 17.49 | 26.01 | 21.13 | 15.36 | 56.49 | 43.57 | 9.8 | Ratio [28]: 4.34; fold induction at 48 h, 1 µM (CYP1A1 [29]): 1.05 |

— ChEMBL document CHEMBL1153905, “Functionalized 3-benzylidene-indolin-2-ones: inducers of NAD(P)H-quinone oxidoreductase 1 (NQO1) with antiproliferative activity” (Bioorg Med Chem, 2009)
